Assay results published in the RNAGym collection of RNA variant scans (doi:10.1126/science.aae0568).
This sample holds only a part of the variants without activity.

B1: tRNA (parent)
chain: GUUCCGUUGGCGUAAUGGUAACGCGUCUCCCUCCUAAGGAGAAGACUGCGGGUUCGAGUCCCGUACGGAACG

Variants of: B1
Assay: yeast fitness relative to wild type (ratio to wild type); higher = fitter; tRNA-Arg(CCU), competitive growth, 37 C, YPD
Method in brief: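 Amplicons of the tRNA-Arg(CCU) gene were sequenced, 100-nucleotide paired-end, from the start population and from each end population of a pooled yeast competition. The competition, in six parallel replicates, lasted 24 hours in YPD at 37°C. Fitness relative to wild type was calculated from changes in genotype frequencies. Genotypes had to have ≥ 100 starting reads, and estimates < 0.5 were set to 0.5.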

Question: With U3G C5U G10A C55U as the variant, how does the yeast fitness read?
Answer: Its yeast fitness is at most 0.5.

Question: For U3G C11G A65U C66U, which yeast fitness is on record?
Answer: Its yeast fitness is at most 0.5.

Question: For U3G C11G, which yeast fitness is on record?
Answer: Its yeast fitness is 0.556.

Question: Which yeast fitness does the source give for U3G C11U here?
Answer: The yeast fitness was 0.748.

Question: Which yeast fitness does the source give for U3G U16A A45U A70G here?
Answer: Its yeast fitness is at most 0.5.

Question: With C4A A45C as the variant, how does the yeast fitness read?
Answer: Its yeast fitness is 0.754.

Question: With U3C G56A as the variant, how does the yeast fitness read?
Answer: Its yeast fitness is 1.03.

Question: Which yeast fitness does the source give for U3G A14G A43U U54A A57C here?
Answer: The yeast fitness was at most 0.5.

Question: With U3C U32G A40C G41A as the variant, how does the yeast fitness read?
Answer: The yeast fitness was at most 0.5.

Question: Which yeast fitness does the source give for U3C U19A A65G here?
Answer: The yeast fitness was 0.796.

Question: For U3G C11U U19C A20U A42C A65C A69U, which yeast fitness is on record?
Answer: Its yeast fitness is 0.537.

Question: Which yeast fitness does the source give for U3G C4A G6A U35C here?
Answer: Its yeast fitness is at most 0.5.

Question: With C4A A14U C30A G67C as the variant, how does the yeast fitness read?
Answer: The yeast fitness was at most 0.5.

Question: Which yeast fitness does the source give for U3G U47G C60G here?
Answer: Its yeast fitness is 0.503.

Question: With U3C U19G C61U as the variant, how does the yeast fitness read?
Answer: Its yeast fitness is at most 0.5.

Question: For U3C G63A, which yeast fitness is on record?
Answer: Its yeast fitness is 0.909.

Question: With U3C G63C as the variant, how does the yeast fitness read?
Answer: The yeast fitness was 0.747.

Question: Which yeast fitness does the source give for U3G C5U U26A G38A C62U A70U here?
Answer: Its yeast fitness is at most 0.5.

Question: With U3G C4A G12A C29A C30G as the variant, how does the yeast fitness read?
Answer: Its yeast fitness is 0.556.

Question: Which yeast fitness does the source give for U3G A40U A45U here?
Answer: Its yeast fitness is 0.585.

Question: Which yeast fitness does the source give for U3G G6A A15G C34A A70G here?
Answer: The yeast fitness was at most 0.5.

Question: With U3C G51C as the variant, how does the yeast fitness read?
Answer: Its yeast fitness is 0.521.

Question: With U3G C5U G10A G18C C24U A45C as the variant, how does the yeast fitness read?
Answer: Its yeast fitness is 0.553.

Question: For U3C U13A A20C C30A C31A U54A C55U, which yeast fitness is on record?
Answer: The yeast fitness was at most 0.5.

Question: With U3G U16A as the variant, how does the yeast fitness read?
Answer: The yeast fitness was 0.938.

Question: For U3G C5U U26A A45C U59C, which yeast fitness is on record?
Answer: The yeast fitness was at most 0.5.

Question: For U3G A14U C30U C55A, which yeast fitness is on record?
Answer: Its yeast fitness is at most 0.5.

Question: Which yeast fitness does the source give for U3G G50C here?
Answer: The yeast fitness was 0.699.

Question: For U3C G68U, which yeast fitness is on record?
Answer: The yeast fitness was 0.857.

Question: Which yeast fitness does the source give for C4A A36G G58C here?
Answer: Its yeast fitness is 0.565.

Question: Which yeast fitness does the source give for U3G C5U G51A here?
Answer: Its yeast fitness is at most 0.5.

Question: With C4A A15G as the variant, how does the yeast fitness read?
Answer: Its yeast fitness is 0.844.

Question: With C4A A20U G23A C66U as the variant, how does the yeast fitness read?
Answer: The yeast fitness was at most 0.5.

Question: Which yeast fitness does the source give for U3G U26A A70C here?
Answer: Its yeast fitness is 1.27.

Question: Which yeast fitness does the source give for U3G A14G C62G A69G here?
Answer: Its yeast fitness is at most 0.5.

Question: With C4A A21G C60U as the variant, how does the yeast fitness read?
Answer: The yeast fitness was 0.544.

Question: Which yeast fitness does the source give for U3G C33U here?
Answer: The yeast fitness was 0.691.

Question: Which yeast fitness does the source give for U3G C60A C66U here?
Answer: Its yeast fitness is at most 0.5.

Question: Which yeast fitness does the source give for C4A A20G G48A A69C here?
Answer: Its yeast fitness is at most 0.5.

Question: Which yeast fitness does the source give for U3G U8C A43C here?
Answer: Its yeast fitness is at most 0.5.

Question: Which yeast fitness does the source give for U3G C11U G68A here?
Answer: Its yeast fitness is at most 0.5.

Question: For U3C G12A U13C A37C A45U G48C, which yeast fitness is on record?
Answer: Its yeast fitness is at most 0.5.

Question: For U3C U35C A57G, which yeast fitness is on record?
Answer: Its yeast fitness is 0.541.

Question: Which yeast fitness does the source give for U3G A14G C30U G48C G68C here?
Answer: The yeast fitness was at most 0.5.

Question: For U3G C31U, which yeast fitness is on record?
Answer: Its yeast fitness is 1.

Question: With U3C G12A A45U C66G as the variant, how does the yeast fitness read?
Answer: Its yeast fitness is 0.685.

Question: Which yeast fitness does the source give for U3G G25A A45C A69U here?
Answer: Its yeast fitness is 0.814.

Question: With U3G U53G as the variant, how does the yeast fitness read?
Answer: Its yeast fitness is 0.587.

Question: Which yeast fitness does the source give for U3C G58A G68C here?
Answer: The yeast fitness was 0.59.

Question: For U3C G52A G68A, which yeast fitness is on record?
Answer: The yeast fitness was at most 0.5.

Question: For U3G C5G A20C A43C, which yeast fitness is on record?
Answer: The yeast fitness was 0.557.

Question: With C4A A20U C66U as the variant, how does the yeast fitness read?
Answer: The yeast fitness was at most 0.5.

Question: Which yeast fitness does the source give for U3C G51A A69C here?
Answer: The yeast fitness was 0.602.

Question: With C4A A15C C27G C62G as the variant, how does the yeast fitness read?
Answer: The yeast fitness was at most 0.5.

Question: Which yeast fitness does the source give for U3C U7C G41A A42C G50C A70G here?
Answer: The yeast fitness was at most 0.5.

Question: With U3C U8C C27G C33A as the variant, how does the yeast fitness read?
Answer: The yeast fitness was at most 0.5.

Question: For U3G A45G A57G, which yeast fitness is on record?
Answer: The yeast fitness was 0.717.

Question: For U3G C4U C22A, which yeast fitness is on record?
Answer: Its yeast fitness is at most 0.5.

Question: With U3C U8G A20G C24G as the variant, how does the yeast fitness read?
Answer: Its yeast fitness is at most 0.5.

Question: Which yeast fitness does the source give for U3G G67A here?
Answer: The yeast fitness was 0.846.

Question: With U3C U8G U32A C33G as the variant, how does the yeast fitness read?
Answer: Its yeast fitness is at most 0.5.

Question: For U3G U8C A15G C24G G50A C55U, which yeast fitness is on record?
Answer: The yeast fitness was at most 0.5.

Question: Which yeast fitness does the source give for C4A A15G C33G C60A here?
Answer: Its yeast fitness is at most 0.5.

Question: Which yeast fitness does the source give for U3C U32A here?
Answer: The yeast fitness was 0.817.

Question: For U3G C4A, which yeast fitness is on record?
Answer: Its yeast fitness is 0.949.

Question: With C4A A20G C34G C66U as the variant, how does the yeast fitness read?
Answer: The yeast fitness was at most 0.5.

Question: With C4A A21C C22U as the variant, how does the yeast fitness read?
Answer: Its yeast fitness is 0.651.

Question: Which yeast fitness does the source give for U3G G44C here?
Answer: Its yeast fitness is 0.739.

Question: For U3G G17A C30U A69U, which yeast fitness is on record?
Answer: The yeast fitness was at most 0.5.

Question: With U3G A15G C24G G50A C55U as the variant, how does the yeast fitness read?
Answer: Its yeast fitness is 0.613.

Question: Which yeast fitness does the source give for U3C G25A C29U here?
Answer: The yeast fitness was 0.681.

Question: Which yeast fitness does the source give for U3G C24U G58A U59A A65U here?
Answer: The yeast fitness was 0.514.

Question: Which yeast fitness does the source give for U3G G48C here?
Answer: Its yeast fitness is 1.06.

Question: Which yeast fitness does the source give for U3G C29G A45G here?
Answer: Its yeast fitness is 0.594.

Question: For U3G G9C, which yeast fitness is on record?
Answer: The yeast fitness was 0.573.

Question: Which yeast fitness does the source give for U3G A21G A57C here?
Answer: The yeast fitness was at most 0.5.

Question: With U3C G38A as the variant, how does the yeast fitness read?
Answer: Its yeast fitness is 1.05.

Question: Which yeast fitness does the source give for U3C G38C here?
Answer: Its yeast fitness is 0.813.

Question: For U3G G18A, which yeast fitness is on record?
Answer: The yeast fitness was 0.694.

Question: Which yeast fitness does the source give for U3C U59C here?
Answer: The yeast fitness was 0.961.

Question: For C4A A21C G39C C49G, which yeast fitness is on record?
Answer: The yeast fitness was 0.511.

Question: With U3C G48C C66U as the variant, how does the yeast fitness read?
Answer: The yeast fitness was 0.761.

Question: For U3C G12A G44C, which yeast fitness is on record?
Answer: The yeast fitness was 0.546.
